Measurements published in ChEMBL document CHEMBL3102784, “Salicylanilide diethyl phosphates: synthesis, antimicrobial activity and cytotoxicity” (Bioorg Med Chem, 2014).
Converted amounts (≈) assume the structure as drawn. The source made the active and inactive calls. The calls are words filed in the database; no cut-off is given here.

Legend:
[1] = tested on: Mycobacterium avium; assay: Antimycobacterial activity against isoniazid, rifampicin, ethambutol and ofloxacin-resistant Mycobacterium avium My 330/88 after 21 days; assay type: functional; conditions: My 330/88, 504 h
Procedure, shortened: (§1)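 Micromethod MIC in Šula's semisynthetic medium at 37 °C. Compounds added in DMSO at 1000 down to 0.032 µmol/L. Isoniazid standard in sterile water at 0.5–250 µmol/L. Inocula: H37Rv 10^3, M. avium 10^5, M. kansasii 10^4. Read at 14 and 21 d, plus 7 d for M. kansasii.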

[2] = tested on: Mycobacterium avium; assay: Antimycobacterial activity against isoniazid, rifampicin, ethambutol and ofloxacin-resistant Mycobacterium avium My 330/88 after 14 days; assay type: functional; conditions: My 330/88, 336 h; procedure, shortened: as §1
[3] = tested on: Mycobacterium tuberculosis; assay: Antimycobacterial activity against Mycobacterium tuberculosis H37Rv My 331/88 after 21 days; assay type: functional; conditions: H37Rv My 331/88, 504 h; procedure, shortened: as §1
[4] = tested on: Mycobacterium tuberculosis; assay: Antimycobacterial activity against Mycobacterium tuberculosis H37Rv My 331/88 after 14 days; assay type: functional; conditions: H37Rv My 331/88, 336 h; procedure, shortened: as §1
[5] = tested on: Trichophyton mentagrophytes; assay: Antifungal activity against Trichophyton mentagrophytes 445 after 120 hrs by broth microdilution method; assay type: functional; conditions: Trichophyton mentagrophytes, 445, 120 h
Procedure, shortened: (§2)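 Filamentous dermatophyte tested by broth microdilution in RPMI 1640 with glutamine, fluconazole as reference. Value expressed as IC50 relative to growth control. Read at 72 and 120 h.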

[6] = tested on: Trichophyton mentagrophytes; assay: Antifungal activity against Trichophyton mentagrophytes 445 after 72 hrs by broth microdilution method; assay type: functional; conditions: Trichophyton mentagrophytes, 445, 72 h; procedure, shortened: as §2
[7] = tested on: Lichtheimia corymbifera; assay: Antifungal activity against Absidia corymbifera 272 after 48 hrs by broth microdilution method; assay type: functional; conditions: Lichtheimia corymbifera, 272, 48 h
Procedure, shortened: (§3)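 Broth microdilution in RPMI 1640 with glutamine, fluconazole as reference. For yeasts, MIC is ≥80% growth reduction (IC80) versus control. For filamentous fungi, the value is expressed as IC50. Readings at 24 and 48 h.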

[8] = tested on: Lichtheimia corymbifera; assay: Antifungal activity against Absidia corymbifera 272 after 24 hrs by broth microdilution method; assay type: functional; conditions: Lichtheimia corymbifera, 272, 24 h; procedure, shortened: as §3
[9] = tested on: Aspergillus fumigatus; assay: Antifungal activity against Aspergillus fumigatus 231 after 48 hrs by broth microdilution method; assay type: functional; conditions: Aspergillus fumigatus, 231, 48 h; procedure, shortened: as §3
[10] = tested on: Aspergillus fumigatus; assay: Antifungal activity against Aspergillus fumigatus 231 after 24 hrs by broth microdilution method; assay type: functional; conditions: Aspergillus fumigatus, 231, 24 h; procedure, shortened: as §3
[11] = tested on: Trichosporon asahii; assay: Antifungal activity against Trichosporon asahii 1188 after 48 hrs by broth microdilution method; assay type: functional; conditions: Trichosporon asahii, 1188, 48 h; procedure, shortened: as §3
[12] = tested on: Trichosporon asahii; assay: Antifungal activity against Trichosporon asahii 1188 after 24 hrs by broth microdilution method; assay type: functional; conditions: Trichosporon asahii, 1188, 24 h; procedure, shortened: as §3
[13] = tested on: Pichia kudriavzevii; assay: Antifungal activity against Candida krusei E28 after 48 hrs by broth microdilution method; assay type: functional; conditions: E28, 48 h; procedure, shortened: as §3
[14] = tested on: Pichia kudriavzevii; assay: Antifungal activity against Candida krusei E28 after 24 hrs by broth microdilution method; assay type: functional; conditions: E28, 24 h; procedure, shortened: as §3
[15] = tested on: Candida albicans; assay: Antifungal activity against Candida albicans ATCC 44859 after 48 hrs by broth microdilution method; assay type: functional; conditions: ATCC 44859, 48 h; procedure, shortened: as §3
[16] = tested on: Candida albicans; assay: Antifungal activity against Candida albicans ATCC 44859 after 24 hrs by broth microdilution method; assay type: functional; conditions: ATCC 44859, 24 h; procedure, shortened: as §3
[17] = tested on: Nakaseomyces glabratus; assay: Antifungal activity against Candida glabrata 20/I at 500 micromol/L after 24 to 48 hrs by broth microdilution method; assay type: functional, organism-based; procedure, shortened: as §3
[18] = tested on: Candida tropicalis; assay: Antifungal activity against Candida tropicalis 156 at 500 micromol/L after 24 to 48 hrs by broth microdilution method; assay type: functional, organism-based; procedure, shortened: as §3
[19] = tested on: Pseudomonas aeruginosa; assay: Antibacterial activity against Pseudomonas aeruginosa CCM 1961 at 500 micromol/L after 24 to 48 hrs by broth microdilution method; assay type: functional, organism-based
Procedure, shortened: (§4)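 Broth microdilution in Mueller–Hinton broth, compounds dissolved in DMSO, tested over a dilution series from 500 downward. MIC taken as ≥95% growth reduction (IC95) versus drug-free control. Benzylpenicillin comparator. Readings at 24 and 48 h.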

[20] = tested on: Klebsiella pneumoniae; assay: Antibacterial activity against ESBL-positive Klebsiella pneumoniae J 14368/08 at 500 micromol/L after 24 to 48 hrs by broth microdilution method; assay type: functional, organism-based; procedure, shortened: as §4
[21] = tested on: Klebsiella pneumoniae; assay: Antibacterial activity against Klebsiella pneumoniae D 11750/08 at 500 micromol/L after 24 to 48 hrs by broth microdilution method; assay type: functional, organism-based; procedure, shortened: as §4
[22] = tested on: Escherichia coli; assay: Antibacterial activity against Escherichia coli CCM 4517 at 500 micromol/L after 24 to 48 hrs by broth microdilution method; assay type: functional, organism-based; procedure, shortened: as §4
[23] = tested on: Enterococcus sp.; assay: Antibacterial activity against Enterococcus sp. J 14365/08 at 500 micromol/L after 24 to 48 hrs by broth microdilution method; assay type: functional, organism-based; procedure, shortened: as §4
[24] = tested on: Staphylococcus epidermidis; assay: Antibacterial activity against Staphylococcus epidermidis H 6966/08 after 48 hrs by broth microdilution method; assay type: functional; conditions: H 6966/08, 48 h; procedure, shortened: as §4
[25] = tested on: Staphylococcus epidermidis; assay: Antibacterial activity against Staphylococcus epidermidis H 6966/08 after 24 hrs by broth microdilution method; assay type: functional; conditions: H 6966/08, 24 h; procedure, shortened: as §4
[26] = tested on: Staphylococcus aureus; assay: Antibacterial activity against methicillin-resistant Staphylococcus aureus H 5996/08 after 48 hrs by broth microdilution method; assay type: functional; conditions: H 5996/08, 48 h; procedure, shortened: as §4
[27] = tested on: Staphylococcus aureus; assay: Antibacterial activity against methicillin-resistant Staphylococcus aureus H 5996/08 after 24 hrs by broth microdilution method; assay type: functional; conditions: H 5996/08, 24 h; procedure, shortened: as §4
[28] = tested on: Staphylococcus aureus; assay: Antibacterial activity against Staphylococcus aureus CCM 4516/08 after 48 hrs by broth microdilution method; assay type: functional; conditions: CCM 4516/08, 48 h; procedure, shortened: as §4
[29] = tested on: Staphylococcus aureus; assay: Antibacterial activity against Staphylococcus aureus CCM 4516/08 after 24 hrs by broth microdilution method; assay type: functional; conditions: CCM 4516/08, 24 h; procedure, shortened: as §4
[30] = tested on: Mycobacterium kansasii; assay: Antimycobacterial activity against Mycobacterium kansasii 6509/96 after 21 days; assay type: functional; conditions: 6509/96, 504 h; procedure, shortened: as §1
[31] = tested on: Mycobacterium kansasii; assay: Antimycobacterial activity against Mycobacterium kansasii 6509/96 after 14 days; assay type: functional; conditions: 6509/96, 336 h; procedure, shortened: as §1
[32] = tested on: Mycobacterium kansasii; assay: Antimycobacterial activity against Mycobacterium kansasii 6509/96 after 7 days; assay type: functional; conditions: 6509/96, 168 h; procedure, shortened: as §1
[33] = tested on: Mycobacterium kansasii; assay: Antimycobacterial activity against Mycobacterium kansasii My 235/80 after 21 days; assay type: functional; conditions: My 235/80, 504 h; procedure, shortened: as §1
[34] = tested on: Mycobacterium kansasii; assay: Antimycobacterial activity against Mycobacterium kansasii My 235/80 after 14 days; assay type: functional; conditions: My 235/80, 336 h; procedure, shortened: as §1
[35] = tested on: HepG2; assay: Cytotoxicity against human HepG2 cells after 24 hrs by CellTiter assay; assay type: cell-based; conditions: HepG2, 24 h
Procedure, shortened: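 HepG2 cells (passage 27–33) in MEM with 10% FBS, L-glutamine and NEAA, seeded at 1×10^4 per well. Treated next day with compounds at 0.1–100 µM (or 0.1–25 µmol/L), triplicates, <1% DMSO, for 24 h at 37 °C, 5% CO2. MTS reagent added for 2 h, absorbance read at 490 nm. IC50 taken against untreated (100%) and 10% DMSO (0%) controls.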

[36] = tested on: Mycobacterium kansasii; assay: Antimycobacterial activity against Mycobacterium kansasii My 235/80 after 7 days; assay type: functional; conditions: My 235/80, 168 h; procedure, shortened: as §1

Compound	MIC [1] [µM]	MIC [2] [µM]	MIC [3] [µM]	MIC [4] [µM]	MIC50 [5] [µM]	MIC50 [6] [µM]	MIC50 [7] [µM]	MIC50 [8] [µM]	MIC50 [9] [µM]	MIC50 [10] [µM]	MIC80 [11] [µM]	MIC80 [12] [µM]	MIC80 [13] [µM]	MIC80 [14] [µM]	MIC80 [15] [µM]	MIC80 [16] [µM]	Activity [17]	Activity [18]	Activity [19]	Activity [20]	further results
CCOP(=O)(OCC)Oc1ccc(Br)cc1C(=O)Nc1cccc(F)c1	32 (≈ 14.3 µg/mL)	32 (≈ 14.3 µg/mL)	8 (≈ 3.57 µg/mL)	8 (≈ 3.57 µg/mL)	62.5 (≈ 27.9 µg/mL)	62.5 (≈ 27.9 µg/mL)	> 500	> 500	> 500	> 500	> 500	> 500	> 500	> 500	> 500	> 500	inactive	inactive	inactive	inactive	Activity [21]: inactive; Activity [22]: inactive; Activity [23]: inactive; MIC95 [24]: 250 µM (≈ 112 µg/mL); MIC95 [25]: 250 µM (≈ 112 µg/mL); MIC95 [26]: 250 µM (≈ 112 µg/mL); MIC95 [27]: 250 µM (≈ 112 µg/mL); MIC95 [28]: 250 µM (≈ 112 µg/mL); MIC95 [29]: 125 µM (≈ 55.8 µg/mL); MIC [30]: 16 µM (≈ 7.14 µg/mL); MIC [31]: 16 µM (≈ 7.14 µg/mL); MIC [32]: 8 µM (≈ 3.57 µg/mL); MIC [33]: 16 µM (≈ 7.14 µg/mL); MIC [34]: 16 µM (≈ 7.14 µg/mL); IC50 [35]: 5.54 µM; MIC [36]: 8 µM (≈ 3.57 µg/mL)
CCOP(=O)(OCC)Oc1ccc(Cl)cc1C(=O)Nc1ccc(Cl)c(Cl)c1	16 (≈ 7.24 µg/mL)	16 (≈ 7.24 µg/mL)	1 (≈ 0.453 µg/mL)	1 (≈ 0.453 µg/mL)	500 (≈ 226 µg/mL)	500 (≈ 226 µg/mL)	> 500	> 500	> 500	> 500	> 500	> 500	> 500	> 500	> 500	> 500	inactive	inactive	inactive	inactive	Activity [21]: inactive; Activity [22]: inactive; Activity [23]: inactive; MIC95 [24]: > 500 µM; MIC95 [25]: > 500 µM; MIC95 [26]: > 500 µM; MIC95 [27]: > 500 µM; MIC95 [28]: > 500 µM; MIC95 [29]: > 500 µM; MIC [30]: 4 µM (≈ 1.81 µg/mL); MIC [31]: 4 µM (≈ 1.81 µg/mL); MIC [32]: 4 µM (≈ 1.81 µg/mL); MIC [33]: 4 µM (≈ 1.81 µg/mL); MIC [34]: 4 µM (≈ 1.81 µg/mL); IC50 [35]: 2.84 µM; MIC [36]: 4 µM (≈ 1.81 µg/mL)
CCOP(=O)(OCC)Oc1ccc(Br)cc1C(=O)Nc1cccc(Cl)c1	16 (≈ 7.4 µg/mL)	16 (≈ 7.4 µg/mL)	4 (≈ 1.85 µg/mL)	4 (≈ 1.85 µg/mL)	15.6 (≈ 7.23 µg/mL)	7.81 (≈ 3.61 µg/mL)	> 500	> 500	> 500	> 500	62.5 (≈ 28.9 µg/mL)	15.6 (≈ 7.23 µg/mL)	125 (≈ 57.8 µg/mL)	31.2 (≈ 14.5 µg/mL)	> 500	> 500	inactive	inactive	inactive	inactive	Activity [21]: inactive; Activity [22]: inactive; Activity [23]: inactive; MIC95 [24]: 250 µM (≈ 116 µg/mL); MIC95 [25]: 125 µM (≈ 57.8 µg/mL); MIC95 [26]: 250 µM (≈ 116 µg/mL); MIC95 [27]: 125 µM (≈ 57.8 µg/mL); MIC95 [28]: 250 µM (≈ 116 µg/mL); MIC95 [29]: 125 µM (≈ 57.8 µg/mL); MIC [30]: 8 µM (≈ 3.7 µg/mL); MIC [31]: 8 µM (≈ 3.7 µg/mL); MIC [32]: 4 µM (≈ 1.85 µg/mL); MIC [33]: 8 µM (≈ 3.7 µg/mL); MIC [34]: 8 µM (≈ 3.7 µg/mL); IC50 [35]: 6.52 µM; MIC [36]: 4 µM (≈ 1.85 µg/mL)
